From ChEMBL document CHEMBL1135657, “Novel dual inhibitors of AChE and MAO derived from hydroxy aminoindan and phenethylamine as potential treatment for Alzheimer's disease” (J Med Chem, 2002)

Columns and labels:
[1] = target: T1, Amine oxidase [flavin-containing] A (Rattus norvegicus, UniProt P21396); experiment: In vitro inhibitory concentration against Monoamine oxidase A of rat brain homogenates; value ranges from 100-340; assay type: tissue-based
T1 sequence (P21396 whole entry): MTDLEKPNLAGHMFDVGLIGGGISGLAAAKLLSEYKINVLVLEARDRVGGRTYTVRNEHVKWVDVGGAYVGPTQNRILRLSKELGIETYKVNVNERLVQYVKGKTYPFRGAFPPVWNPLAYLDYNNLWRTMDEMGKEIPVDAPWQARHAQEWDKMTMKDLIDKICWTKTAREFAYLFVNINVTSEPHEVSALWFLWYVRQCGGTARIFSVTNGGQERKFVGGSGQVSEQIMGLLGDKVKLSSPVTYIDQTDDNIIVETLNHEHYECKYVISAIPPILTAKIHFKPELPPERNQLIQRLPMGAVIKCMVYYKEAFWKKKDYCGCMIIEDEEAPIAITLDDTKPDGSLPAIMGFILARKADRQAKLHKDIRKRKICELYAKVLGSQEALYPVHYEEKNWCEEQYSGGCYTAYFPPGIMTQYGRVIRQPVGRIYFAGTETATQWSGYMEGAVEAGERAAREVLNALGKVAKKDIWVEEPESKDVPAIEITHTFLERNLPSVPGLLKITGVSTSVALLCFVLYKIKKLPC

Butyrylcholinesterase [2] = target: T2, Butyrylcholinesterase (Equus caballus, UniProt Q9N1N9); experiment: In vitro inhibitory concentration against Butyrylcholinesterase of horse serum; value ranges from 1.38-1.65
T2 sequence (Q9N1N9 whole entry): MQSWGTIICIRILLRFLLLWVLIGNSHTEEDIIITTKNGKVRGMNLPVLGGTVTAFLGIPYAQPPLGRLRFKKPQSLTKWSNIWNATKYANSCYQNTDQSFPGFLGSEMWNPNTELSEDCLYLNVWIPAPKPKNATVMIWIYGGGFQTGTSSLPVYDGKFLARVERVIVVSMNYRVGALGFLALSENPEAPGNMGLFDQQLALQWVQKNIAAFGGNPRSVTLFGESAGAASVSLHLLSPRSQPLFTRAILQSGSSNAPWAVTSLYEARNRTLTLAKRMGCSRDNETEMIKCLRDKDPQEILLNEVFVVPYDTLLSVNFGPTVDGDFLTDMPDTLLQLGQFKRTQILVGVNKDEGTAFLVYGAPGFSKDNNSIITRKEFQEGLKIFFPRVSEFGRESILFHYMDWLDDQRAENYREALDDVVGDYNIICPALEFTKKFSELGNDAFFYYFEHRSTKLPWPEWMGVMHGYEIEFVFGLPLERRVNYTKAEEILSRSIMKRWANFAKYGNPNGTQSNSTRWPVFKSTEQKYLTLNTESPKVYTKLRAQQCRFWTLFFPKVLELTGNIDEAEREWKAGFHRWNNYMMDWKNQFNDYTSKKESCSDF
Outline: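 Ellman assay followed, with 200 µM butyrylthiocholine as substrate. Runs were in triplicate with four-point dose-response curves. IC50 and fiducial limits came from log concentration versus % inhibition.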

[3] = target: T3, Amine oxidase [flavin-containing] B (Rattus norvegicus, UniProt P19643); experiment: In vitro inhibitory concentration against Monoamine oxidase B of rat brain homogenates; value ranges from 0.07-0.59; assay type: tissue-based
T3 sequence (P19643 whole entry): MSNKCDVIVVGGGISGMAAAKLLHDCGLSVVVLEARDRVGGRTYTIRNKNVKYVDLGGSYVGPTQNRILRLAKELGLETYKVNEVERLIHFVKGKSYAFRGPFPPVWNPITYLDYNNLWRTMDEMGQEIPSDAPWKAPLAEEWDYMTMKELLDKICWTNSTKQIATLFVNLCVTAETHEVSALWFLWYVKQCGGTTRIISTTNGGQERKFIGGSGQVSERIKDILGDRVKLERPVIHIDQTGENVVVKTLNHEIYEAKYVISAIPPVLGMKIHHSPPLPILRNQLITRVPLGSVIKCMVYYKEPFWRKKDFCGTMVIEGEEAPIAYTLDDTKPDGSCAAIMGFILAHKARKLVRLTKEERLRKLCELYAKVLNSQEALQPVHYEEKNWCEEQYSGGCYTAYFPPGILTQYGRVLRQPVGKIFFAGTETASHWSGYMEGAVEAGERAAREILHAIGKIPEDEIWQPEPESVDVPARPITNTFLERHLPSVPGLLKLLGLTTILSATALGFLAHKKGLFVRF
Outline: (§1)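 Rat brain homogenate (in 0.3 M sucrose) as enzyme source; compounds diluted 10⁻²M to 10⁻⁹M in 0.05 M phosphate buffer with 0.15 μM clorgyline; preincubated 60 min at 37 °C, then 10 μM ¹⁴C-phenylethylamine added for 20 min more; stopped with citric acid; metabolites extracted into toluene/ethyl acetate, scintillation counted; activity as % of control, tranylcypromine blank.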

Acetylcholinesterase [4] = target: T4, Acetylcholinesterase (Homo sapiens, UniProt P22303); experiment: In vitro inhibitory concentration against purified Acetylcholinesterase of human erythrocytes; value ranges from 91.8-732
T4 sequence (P22303 whole entry): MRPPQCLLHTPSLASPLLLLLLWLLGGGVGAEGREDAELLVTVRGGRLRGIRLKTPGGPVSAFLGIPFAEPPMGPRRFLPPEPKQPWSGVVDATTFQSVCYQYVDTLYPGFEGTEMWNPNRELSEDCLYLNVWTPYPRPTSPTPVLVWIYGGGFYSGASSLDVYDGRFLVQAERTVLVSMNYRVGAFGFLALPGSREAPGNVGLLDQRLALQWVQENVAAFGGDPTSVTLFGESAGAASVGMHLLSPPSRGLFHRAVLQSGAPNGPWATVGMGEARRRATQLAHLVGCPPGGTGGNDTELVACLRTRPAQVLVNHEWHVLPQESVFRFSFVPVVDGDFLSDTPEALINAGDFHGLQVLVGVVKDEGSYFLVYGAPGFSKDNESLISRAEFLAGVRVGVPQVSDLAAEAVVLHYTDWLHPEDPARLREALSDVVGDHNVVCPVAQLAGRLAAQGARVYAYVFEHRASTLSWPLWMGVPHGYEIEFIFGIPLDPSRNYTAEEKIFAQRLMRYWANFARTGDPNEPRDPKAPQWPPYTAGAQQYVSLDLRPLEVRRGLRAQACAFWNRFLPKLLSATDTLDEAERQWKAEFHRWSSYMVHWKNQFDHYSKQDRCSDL

[5] = target: T1, Amine oxidase [flavin-containing] A; experiment: In vitro inhibitory concentration against Monoamine oxidase A of rat brain homogenates; value ranges from 600-1100; assay type: tissue-based
[6] = target: T3, Amine oxidase [flavin-containing] B; experiment: In vitro inhibitory concentration against Monoamine oxidase B of rat brain homogenates; value ranges from 150-360; assay type: tissue-based
Acetylcholinesterase [7] = target: T4, Acetylcholinesterase; experiment: In vitro inhibitory concentration against purified Acetylcholinesterase of human erythrocytes
Acetylcholinesterase [8] = target: T4, Acetylcholinesterase; experiment: In vitro inhibitory concentration against purified Acetylcholinesterase of human erythrocytes; value ranges from 22.2-56.8
[9] = target: T1, Amine oxidase [flavin-containing] A; experiment: In vitro inhibitory concentration against Monoamine oxidase A of rat brain homogenates; value ranges from 100-310; assay type: tissue-based
[10] = target: T3, Amine oxidase [flavin-containing] B; experiment: In vitro inhibitory concentration against Monoamine oxidase B of rat brain homogenates; assay type: tissue-based
[11] = target: T1, Amine oxidase [flavin-containing] A; experiment: In vitro inhibitory concentration against Monoamine oxidase A of rat brain homogenates; value ranges from 11-38; assay type: tissue-based
Acetylcholinesterase [12] = target: T4, Acetylcholinesterase
[13] = target: T3, Amine oxidase [flavin-containing] B; experiment: In vitro inhibitory concentration against Monoamine oxidase B of rat brain homogenates; value ranges from 0.19-0.26; assay type: tissue-based; outline: as §1
Acetylcholinesterase [14] = target: T4, Acetylcholinesterase; experiment: In vitro inhibitory concentration against purified Acetylcholinesterase of human erythrocytes; value ranges from 5.6-11.9
[15] = target: T1, Amine oxidase [flavin-containing] A; experiment: In vitro inhibitory concentration against Monoamine oxidase A of rat brain homogenates; value ranges from 0.8-1.0; assay type: tissue-based
Acetylcholinesterase [16] = target: T4, Acetylcholinesterase; experiment: In vitro inhibitory concentration against purified Acetylcholinesterase of human erythrocytes; value ranges from 1.7-2.5
[17] = target: T1, Amine oxidase [flavin-containing] A; experiment: In vitro inhibitory concentration against Monoamine oxidase A of rat brain homogenates; value ranges from 0.005-0.010; assay type: tissue-based
[18] = target: T3, Amine oxidase [flavin-containing] B; experiment: In vitro inhibitory concentration against Monoamine oxidase B of rat brain homogenates; value ranges from 0.019-0.021; assay type: tissue-based; outline: as §1
[19] = Pseudo-first order rate constant for carbamoylation of ACHE at 50 (uM) concentration; assay type: ADME
Outline: (§2)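 Human erythrocyte AChE, same Ellman conditions: 200 µM […], 60 min preincubation at 37 °C, 0.1 M phosphate pH 7.4. Progressive inhibition followed at 4-5 inhibitor concentrations. Pseudo-first-order k_obs (min⁻¹) derived per concentration; apparent bimolecular carbamylation constant k_i calculated from these.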

[20] = Pseudo-first order rate constant for carbamoylation of ACHE at 400 (uM) concentration; assay type: ADME
Outline: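 Pseudo-first-order rate constants kobs measured at 4-5 inhibitor concentrations following Bar-On et al. Apparent bimolecular carbamylation constant ki calculated from these.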

[21] = Bimolecular rate constant for carbamoylation of ACHE; assay type: ADME
Outline: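 Human erythrocyte AChE preincubated with inhibitor at 37 °C in 0.1 M phosphate buffer, pH 7.4, under Ellman conditions with 200 µM […]. Pseudo-first-order rate constants (k_obs) for progressive inhibition were obtained at 4-5 inhibitor concentrations. The apparent bimolecular carbamylation constant k_i was calculated from these.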

[22] = Pseudo-first order rate constant for carbamoylation of ACHE at 200 (uM) concentration; assay type: ADME; outline: as §2
Butyrylcholinesterase [23] = target: T2, Butyrylcholinesterase; experiment: In vitro inhibitory concentration against Butyrylcholinesterase of horse serum; value ranges from 1.54-2.83
Acetylcholinesterase [24] = target: T4, Acetylcholinesterase; remark: listed apart in the source
[25] = Pseudo-first order rate constant for carbamoylation of ACHE at 100 (uM) concentration; assay type: ADME; outline: as §2
[26] = Pseudo-first order rate constant for carbamoylation of ACHE at 300 (uM) concentration; assay type: ADME; outline: as §2
Acetylcholinesterase [27] = target: T4, Acetylcholinesterase; experiment: In vitro inhibitory concentration against purified Acetylcholinesterase of human erythrocytes; value ranges from 9.8-157
Butyrylcholinesterase [28] = target: T2, Butyrylcholinesterase
[29] = target: T1, Amine oxidase [flavin-containing] A; experiment: In vitro inhibitory concentration against Monoamine oxidase A of rat brain homogenates; value ranges from 1.0-1.8; assay type: tissue-based
[30] = target: T3, Amine oxidase [flavin-containing] B; experiment: In vitro inhibitory concentration against Monoamine oxidase B of rat brain homogenates; value ranges from 1.6-2.9; assay type: tissue-based
Acetylcholinesterase [31] = target: T4, Acetylcholinesterase; experiment: In vitro inhibitory concentration against purified Acetylcholinesterase of human erythrocytes; value ranges from 33.4-148
Acetylcholinesterase [32] = target: T4, Acetylcholinesterase; experiment: In vitro inhibitory concentration against purified Acetylcholinesterase of human erythrocytes; value ranges from 1.27-1.86
Acetylcholinesterase [33] = target: T4, Acetylcholinesterase; experiment: In vitro inhibitory concentration against purified Acetylcholinesterase of human erythrocytes; value ranges from […]-[…]
Acetylcholinesterase [34] = target: T4, Acetylcholinesterase; experiment: In vitro inhibitory concentration against purified Acetylcholinesterase of human erythrocytes; value ranges from 7.33-61.5
[35] = target: T1, Amine oxidase [flavin-containing] A; experiment: In vitro inhibitory concentration against Monoamine oxidase A of rat brain homogenates; assay type: tissue-based

C#CCNC(C)Cc1ccccc1 (centres undefined)
IC50 [1]: 195 µM

C#CCN(C)C(C)Cc1cccc(OC(=O)N(C)CC)c1 (centres undefined)
IC50 (Butyrylcholinesterase [2]): 1.5 µM
IC50 [3]: 0.1 µM
IC50 (Acetylcholinesterase [4]): 234 µM

C#CCNC(C)Cc1cccc(O)c1 (centres undefined)
IC50 [5]: 830 µM
IC50 [6]: 230 µM

CC(c1cccc(OC(=O)N(C)C)c1)N(C)C (centres undefined)
IC50 (Acetylcholinesterase [7]): 0.03 µM

CCN(C)C(=O)Oc1cccc(CCN)c1
IC50 (Acetylcholinesterase [8]): 35.5 µM
IC50 [9]: 180 µM
IC50 [10]: > 1000 µM

CCN(C)C(=O)Oc1cccc(CCNC)c1
IC50 [11]: 20 µM
IC50 [10]: > 1000 µM

CN(C)C(=O)Oc1ccc2c(c1)CC(N)CC2 (centres undefined)
IC50 (Acetylcholinesterase [12]): 3.24 µM

C#CCN(C)[C@H](C)Cc1cccc(OC(=O)N(C)C2CCCCC2)c1
IC50 [13]: 0.22 µM
IC50 (Acetylcholinesterase [14]): 7.9 µM
IC50 [15]: 0.9 µM

C#CCN(C)[C@H](C)Cc1cccc(OC(=O)N(C)CCCCCC)c1
IC50 (Acetylcholinesterase [16]): 2 µM

C#CCN(C)[C@@H]1CCc2ccc(O)cc21
IC50 [17]: 0.007 µM
IC50 [18]: 0.02 µM

C#CCN[C@@H]1CCc2ccc(OC(=O)N(C)CC)cc21.Cl
K obs [19]: 16 min⁻¹
K obs [20]: 52 min⁻¹
Bimolecular carbamoylation rate constant (ki) [21]: 1.7 M⁻¹ s⁻¹
K obs [22]: 32 min⁻¹
IC50 (Butyrylcholinesterase [23]): 1.98 µM
IC50 (Acetylcholinesterase [24]): 31.8 µM
K obs [25]: 21 min⁻¹
K obs [26]: 42 min⁻¹
IC50 [10]: > 1000 µM

C#CCN(C)C(C)Cc1cccc(OC(=O)N(C)CCC)c1 (centres undefined)
IC50 (Acetylcholinesterase [27]): 33.1 µM
IC50 (Butyrylcholinesterase [28]): 22.8 µM

C#CCNC1CCc2cccc(O)c21 (centres undefined)
IC50 [29]: 1.3 µM
IC50 [30]: 2.1 µM

CCN(C)C(=O)Oc1ccc2c(c1)CC(N)CC2 (centres undefined)
IC50 (Acetylcholinesterase [31]): 79.6 µM

CN(C)C(=O)Oc1ccc2c(c1)C(N)CCC2 (centres undefined)
IC50 (Acetylcholinesterase [32]): 1.48 µM

CCCNC1CCc2ccc(OC(=O)N(C)CC)cc21 (centres undefined)
IC50 (Acetylcholinesterase [33]): 3.6 µM

C#CCNC1CCc2ccc(OC(=S)N(C)CC)cc21 (centres undefined)
IC50 (Acetylcholinesterase [7]): > 500 µM

CCNC(=O)Oc1ccc2c(c1)C(N)CC2 (centres undefined)
IC50 (Acetylcholinesterase [34]): 17.7 µM

CCCN(C)C(=O)Oc1cccc2c1C(N)CC2 (centres undefined)
IC50 [35]: 1000 µM
IC50 [10]: > 1000 µM
